ChEMBL document CHEMBL1629686, “Substrate selectivity and a novel role in inhibitor discrimination by residue 237 in the KPC-2 beta-lactamase” (Antimicrob Agents Chemother, 2010)
Converted amounts (≈) assume the structure as drawn.

Assays:
Escherichia coli [1] = experiment: Antimicrobial activity against Escherichia coli DH10B harboring beta-lactamase KPC-2 T237C mutant by agar dilution method; assay type: functional; conditions: K-12 DH10B
In short: (§1)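 LB agar dilution MICs followed CLSI criteria, with inocula applied by Steers replicator. […] Piperacillin-tazobactam was tested at an 8:1 ratio. Wild-type and mutant blaKPC-2 were carried on pBC SK(+), or wild type on pBR322-catI, in E. coli DH10B.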

Escherichia coli [2] = experiment: Antimicrobial activity against Escherichia coli DH10B harboring beta-lactamase KPC-2 T237V mutant by agar dilution method; assay type: functional; conditions: K-12 DH10B; in short: as §1
Escherichia coli [3] = experiment: Antimicrobial activity against Escherichia coli DH10B harboring beta-lactamase KPC-2 T237M mutant by agar dilution method; assay type: functional; conditions: K-12 DH10B; in short: as §1
Escherichia coli [4] = experiment: Antimicrobial activity against Escherichia coli DH10B harboring beta-lactamase KPC-2 T237G mutant by agar dilution method; assay type: functional; conditions: K-12 DH10B; in short: as §1
Escherichia coli [5] = experiment: Antimicrobial activity against Escherichia coli DH10B harboring beta-lactamase KPC-2 T237I mutant by agar dilution method; assay type: functional; conditions: K-12 DH10B; in short: as §1
Escherichia coli [6] = experiment: Antimicrobial activity against Escherichia coli DH10B harboring plasmid pBR322-catI carrying beta-lactamase KPC-2 by agar dilution method; assay type: functional; conditions: K-12 DH10B; in short: as §1
Escherichia coli [7] = experiment: Antimicrobial activity against Escherichia coli DH10B harboring plasmid pBC SK(+) carrying wild type beta-lactamase KPC-2 by agar dilution method; assay type: functional; conditions: K-12 DH10B; in short: as §1
Escherichia coli [8] = experiment: Antimicrobial activity against Escherichia coli DH10B by agar dilution method; assay type: functional; conditions: K-12 DH10B; in short: as §1
Escherichia coli [9] = experiment: Antimicrobial activity against Escherichia coli DH10B harboring beta-lactamase KPC-2 T237R mutant by agar dilution method; assay type: functional; conditions: K-12 DH10B; in short: as §1
Escherichia coli [10] = experiment: Antimicrobial activity against Escherichia coli DH10B harboring beta-lactamase KPC-2 T237N mutant by agar dilution method; assay type: functional; conditions: K-12 DH10B; in short: as §1
Escherichia coli [11] = experiment: Antimicrobial activity against Escherichia coli DH10B harboring beta-lactamase KPC-2 T237A mutant by agar dilution method; assay type: functional; conditions: K-12 DH10B; in short: as §1
Escherichia coli [12] = experiment: Antimicrobial activity against Escherichia coli DH10B harboring beta-lactamase KPC-2 T237P mutant by agar dilution method; assay type: functional; conditions: K-12 DH10B; in short: as §1
Escherichia coli [13] = experiment: Antimicrobial activity against Escherichia coli DH10B harboring beta-lactamase KPC-2 T237L mutant by agar dilution method; assay type: functional; conditions: K-12 DH10B; in short: as §1
Escherichia coli [14] = experiment: Antimicrobial activity against Escherichia coli DH10B harboring plasmid […] by agar dilution method; assay type: functional; conditions: K-12 DH10B; in short: as §1
Escherichia coli [15] = experiment: Antimicrobial activity against Escherichia coli DH10B harboring beta-lactamase KPC-2 T237Y mutant by agar dilution method; assay type: functional; conditions: K-12 DH10B; in short: as §1
Escherichia coli [16] = experiment: Antimicrobial activity against Escherichia coli DH10B harboring beta-lactamase KPC-2 T237E mutant by agar dilution method; assay type: functional; conditions: K-12 DH10B; in short: as §1
Escherichia coli [17] = experiment: Antimicrobial activity against Escherichia coli DH10B harboring beta-lactamase KPC-2 T237K mutant by agar dilution method; assay type: functional; conditions: K-12 DH10B; in short: as §1
Escherichia coli [18] = experiment: Antimicrobial activity against Escherichia coli DH10B harboring beta-lactamase KPC-2 T237W mutant by agar dilution method; assay type: functional; conditions: K-12 DH10B; in short: as §1
Escherichia coli [19] = experiment: Antimicrobial activity against Escherichia coli DH10B harboring beta-lactamase KPC-2 T237H mutant by agar dilution method; assay type: functional; conditions: K-12 DH10B; in short: as §1
Escherichia coli [20] = experiment: Antimicrobial activity against Escherichia coli DH10B harboring beta-lactamase KPC-2 T237Q mutant by agar dilution method; assay type: functional; conditions: K-12 DH10B; in short: as §1
Escherichia coli [21] = experiment: Antimicrobial activity against Escherichia coli DH10B harboring beta-lactamase KPC-2 T237S mutant by agar dilution method; assay type: functional; conditions: K-12 DH10B; in short: as §1
Escherichia coli [22] = experiment: Antimicrobial activity against Escherichia coli DH10B harboring beta-lactamase KPC-2 T237F mutant by agar dilution method; assay type: functional; conditions: K-12 DH10B; in short: as §1
Escherichia coli [23] = experiment: Antimicrobial activity against Escherichia coli DH10B harboring beta-lactamase KPC-2 T237D mutant by agar dilution method; assay type: functional; conditions: K-12 DH10B; in short: as §1
Klebsiella pneumoniae [24] = experiment: Antimicrobial activity against Klebsiella pneumoniae 1534 expressing beta-lactamase KPC-2 by agar dilution method; assay type: functional
In short: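 MICs were determined by LB agar dilution following CLSI criteria, with a Steers replicator. […] Piperacillin-tazobactam was kept at an 8:1 ratio.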

Klebsiella pneumoniae [25] = experiment: Activity of Klebsiella pneumoniae 1534 beta-lactamase KPC-2 T237A mutant by spectrophotometric analysis
In short: (§2)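 Purified KPC-2 variant enzymes (periplasmic lysate from E. coli, preparative isoelectric focusing). Hydrolysis followed by diode-array spectrophotometry in 10 mM PBS, pH 7.4, room temperature. Enzyme at 10 nM with substrate in molar excess for pseudo-first-order conditions. Vmax and Km came from a nonlinear least-squares Michaelis-Menten fit.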

Klebsiella pneumoniae [26] = experiment: Ratio of Kcat/Km for Klebsiella pneumoniae 1534 beta-lactamase KPC-2 T237S mutant by spectrophotometric analysis; in short: as §2
Klebsiella pneumoniae [27] = experiment: Ratio of Kcat/Km for Klebsiella pneumoniae 1534 beta-lactamase KPC-2 T237A mutant by spectrophotometric analysis; in short: as §2
Klebsiella pneumoniae [28] = experiment: Activity of Klebsiella pneumoniae 1534 beta-lactamase KPC-2 T237S mutant by spectrophotometric analysis; in short: as §2
Klebsiella pneumoniae [29] = experiment: Selectivity index, Ratio of Kcat/Km for Klebsiella pneumoniae 1534 beta-lactamase KPC-2 T237S mutant to ratio of Kcat/Km for Klebsiella pneumoniae 1534 beta-lactamase KPC-2 by spectrophotometric analysis
In short: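 Kinetics used purified enzymes in 10 mM PBS, pH 7.4, room temperature, with 10 nM enzyme and substrate in excess. Km and Vmax came from a Michaelis-Menten fit. kcat/Km of the variant was compared with wild type as ΔΔG = −RT ln of the kcat/Km ratio.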

[30] = Inhibition of Klebsiella pneumoniae 1534 beta-lactamase KPC-2 T237S mutant by competitive assay
In short: (§3)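 Direct competition assay at steady state with purified enzyme at 10 nM. Inhibitor was varied from 5 μM to 5 mM, with nitrocefin 100 μM final as reporter substrate. 1/v0 was plotted against [I], and Ki(observed) was taken as y-intercept divided by slope. This was corrected by 1 + [S]/Km(nitrocefin).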

[31] = Inhibition of Klebsiella pneumoniae 1534 beta-lactamase KPC-2 T237A mutant by competitive assay; in short: as §3
Klebsiella pneumoniae [32] = experiment: Ratio of Ki for Klebsiella pneumoniae 1534 beta-lactamase KPC-2 T237S mutant to Ki for Klebsiella pneumoniae wild type beta-lactamase KPC-2 by competitive assay; in short: as §3
Klebsiella pneumoniae [33] = experiment: Ratio of Ki for Klebsiella pneumoniae 1534 beta-lactamase KPC-2 T237A mutant to Ki for wild type Klebsiella pneumoniae beta-lactamase KPC-2 by competitive assay

Compound | MIC (Escherichia coli [1]) [µg/mL] | MIC (Escherichia coli [2]) [µg/mL] | MIC (Escherichia coli [3]) [µg/mL] | MIC (Escherichia coli [4]) [µg/mL] | MIC (Escherichia coli [5]) [µg/mL] | MIC (Escherichia coli [6]) [µg/mL] | MIC (Escherichia coli [7]) [µg/mL] | MIC (Escherichia coli [8]) [µg/mL] | MIC (Escherichia coli [9]) [µg/mL] | MIC (Escherichia coli [10]) [µg/mL] | MIC (Escherichia coli [11]) [µg/mL] | MIC (Escherichia coli [12]) [µg/mL] | MIC (Escherichia coli [13]) [µg/mL] | MIC (Escherichia coli [14]) [µg/mL] | MIC (Escherichia coli [15]) [µg/mL] | MIC (Escherichia coli [16]) [µg/mL] | MIC (Escherichia coli [18]) [µg/mL] | MIC (Escherichia coli [21]) [µg/mL] | MIC (Escherichia coli [23]) [µg/mL] | MIC (Klebsiella pneumoniae [24]) [µg/mL] | other results
C[C@@H](O)[C@H]1C(=O)N2C(C(=O)O)=C(S[C@@H]3CN[C@H](CNS(N)(=O)=O)C3)[C@H](C)[C@H]12 [DORIPENEM] | 0.06 (≈ 0.143 µM) | 0.06 (≈ 0.143 µM) | 0.06 (≈ 0.143 µM) | 0.06 (≈ 0.143 µM) | 0.06 (≈ 0.143 µM) | 4 (≈ 9.51 µM) | 0.25 (≈ 0.595 µM) | 0.06 (≈ 0.143 µM) | 0.06 (≈ 0.143 µM) | 0.06 (≈ 0.143 µM) | 0.06 (≈ 0.143 µM) | 0.06 (≈ 0.143 µM) | 0.06 (≈ 0.143 µM) | 0.06 (≈ 0.143 µM) | 0.06 (≈ 0.143 µM) | 0.06 (≈ 0.143 µM) | 0.06 (≈ 0.143 µM) | 0.25 (≈ 0.595 µM) | 0.06 (≈ 0.143 µM) | 4 (≈ 9.51 µM) | MIC (Escherichia coli [17]): 0.06 µg/mL (≈ 0.143 µM); MIC (Escherichia coli [19]): 0.06 µg/mL (≈ 0.143 µM); MIC (Escherichia coli [20]): 0.06 µg/mL (≈ 0.143 µM); MIC (Escherichia coli [22]): 0.06 µg/mL (≈ 0.143 µM)
C[C@@H](O)[C@H]1C(=O)N2C(C(=O)O)=C(SCCNC=N)C[C@H]12 [IMIPENEM ANHYDROUS] |  |  |  |  |  | 8 (≈ 26.7 µM) | 0.5 (≈ 1.67 µM) |  |  |  |  |  |  |  |  |  | 0.25 (≈ 0.835 µM) | 1 (≈ 3.34 µM) | 0.25 (≈ 0.835 µM) | 8 (≈ 26.7 µM) | Km (Klebsiella pneumoniae [25]): 31 µM; kcat (Klebsiella pneumoniae [25]): 6.8 s⁻¹; kcat/Km (Klebsiella pneumoniae [26]): 1 µM⁻¹ s⁻¹; kcat/Km (Klebsiella pneumoniae [27]): 0.22 µM⁻¹ s⁻¹; Km (Klebsiella pneumoniae [28]): 21 µM; kcat (Klebsiella pneumoniae [28]): 21 s⁻¹; fold change (FC) (Klebsiella pneumoniae [29]): 2.7
C[C@@H](O)[C@H]1C(=O)N2C(C(=O)O)=C(S[C@@H]3CN[C@H](C(=O)N(C)C)C3)[C@H](C)[C@H]12 [MEROPENEM] | 0.06 (≈ 0.156 µM) | 0.06 (≈ 0.156 µM) | 0.06 (≈ 0.156 µM) | 0.06 (≈ 0.156 µM) | 0.06 (≈ 0.156 µM) | 2 (≈ 5.22 µM) | 0.25 (≈ 0.652 µM) | 0.06 (≈ 0.156 µM) | 0.06 (≈ 0.156 µM) | 0.06 (≈ 0.156 µM) | 0.06 (≈ 0.156 µM) | 0.06 (≈ 0.156 µM) | 0.06 (≈ 0.156 µM) | 0.06 (≈ 0.156 µM) | 0.06 (≈ 0.156 µM) | 0.06 (≈ 0.156 µM) | 0.06 (≈ 0.156 µM) | 0.5 (≈ 1.3 µM) | 0.06 (≈ 0.156 µM) | 4 (≈ 10.4 µM) | MIC (Escherichia coli [17]): 0.06 µg/mL (≈ 0.156 µM); MIC (Escherichia coli [19]): 0.06 µg/mL (≈ 0.156 µM); MIC (Escherichia coli [20]): 0.06 µg/mL (≈ 0.156 µM); MIC (Escherichia coli [22]): 0.06 µg/mL (≈ 0.156 µM)
CC1(C)[C@H](C(=O)O)N2C(=O)C[C@H]2S1(=O)=O [SULBACTAM] |  |  |  |  |  |  |  |  |  |  |  |  |  |  |  |  |  |  |  |  | Ki [30]: 97 µM; Ki [31]: 703 µM; fold change (FC) (Klebsiella pneumoniae [32]): 1.7; fold change (FC) (Klebsiella pneumoniae [33]): 4.2
